≈ marks a conversion by molar mass, not a printed value. Each block holds one compound with its values, some of them ahead of it.
Tests used:
[1] = Cytotoxicity against human hepa59T/VGH cells by MTT assay; assay type: cell-based, Hepa 59T/VGH; details: read-out: ED50 (the source's name)
Procedure, shortened: (§1)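 MTT read-out on human tumour cells: Hepa59T/VGH liver carcinoma, WiDr colon adenocarcinoma, A-549 lung carcinoma and MCF-7 breast adenocarcinoma. ED50 taken as the sample concentration giving 50% lower absorbance than untreated cells.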

[2] = Cytotoxicity against human WiDr cells by MTT assay; assay type: cell-based; details: read-out: ED50 (the source's name); procedure, shortened: as §1
[3] = Cytotoxicity against human A549 cells by MTT assay; assay type: cell-based; details: read-out: ED50 (the source's name); procedure, shortened: as §1
[4] = Cytotoxicity against human MCF7 cells by MTT assay; assay type: cell-based; details: read-out: ED50 (the source's name); procedure, shortened: as §1
[5] = Antiinflammatory activity assessed as inhibition of fMLP-induced elastase release in human neutrophils at 10 ug/mL relative to control; assay type: functional, cell-based, Neutrophil
Procedure, shortened: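 Neutrophils (6 × 10⁵/mL) supplemented with MeO-Suc-Ala-Ala-Pro-Val-p-nitroanilide (100 µM) elastase substrate, equilibrated 2 min at 37 °C, then exposed to test sample for 5 min. Stimulation with FMLP (100 nM)/cytochalasin B (0.5 µg/mL); elastase release followed continuously as absorbance change at 405 nm. DMSO-treated cells served as the 100% reference.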

Structure (SMILES): C=C1CCCC(C)(C)[C@@H]1C[C@H](O)/C(C)=C/CC[C@@H]1[C@@]2(C)CCCC(C)(C)[C@@H]2CC[C@@]1(C)O
CC50 [1]: 5.7 µg/mL (≈ 12.8 µM)
CC50 [2]: 7.8 µg/mL (≈ 17.5 µM)
CC50 [3]: 6.4 µg/mL (≈ 14.4 µM)
CC50 [4]: 4 µg/mL (≈ 8.99 µM)
Elastase release (% of DMSO control) [5]: 132.7%

Structure (SMILES): C=C1CCCC(C)(C)[C@@H]1CC/C(=C\CC[C@@H]1[C@@]2(C)CCCC(C)(C)[C@@H]2CC[C@@]1(C)O)CO
CC50 [1]: > 10 µg/mL
CC50 [2]: > 10 µg/mL
CC50 [3]: > 10 µg/mL
CC50 [4]: > 10 µg/mL
Elastase release (% of DMSO control) [5]: 74.4%

Structure (SMILES): C=C1CCCC(C)(C)[C@@H]1C[C@@H]1O[C@]2(C)CC[C@H]3C(C)(C)CCC[C@]3(C)[C@H]2CC/C=C\1C
CC50 [1]: > 10 µg/mL
CC50 [2]: > 10 µg/mL
CC50 [3]: > 10 µg/mL
CC50 [4]: > 10 µg/mL
Elastase release (% of DMSO control) [5]: 82%

Structure (SMILES): C=C1CCCC(C)(C)[C@@H]1CC/C(=C/CC[C@@H]1[C@@]2(C)CCCC(C)(C)[C@@H]2CC[C@@]1(C)O)COC(=O)c1ccccc1
CC50 [1]: > 10 µg/mL
CC50 [2]: > 10 µg/mL
CC50 [3]: > 10 µg/mL
CC50 [4]: > 10 µg/mL
Elastase release (% of DMSO control) [5]: 75.6%

Structure (SMILES): C=C1CCCC(C)(C)[C@@H]1C[C@@H](OC(=O)c1ccccc1)/C(C)=C/CC[C@@H]1[C@@]2(C)CCCC(C)(C)[C@@H]2CC[C@@]1(C)O
CC50 [1]: > 10 µg/mL
CC50 [2]: > 10 µg/mL
CC50 [3]: > 10 µg/mL
CC50 [4]: > 10 µg/mL
Elastase release (% of DMSO control) [5]: 85.6%

Structure (SMILES): C=C1CCCC(C)(C)[C@@H]1CCC(C)=O
CC50 [1]: > 10 µg/mL
CC50 [2]: > 10 µg/mL
CC50 [3]: > 10 µg/mL
CC50 [4]: > 10 µg/mL

Structure (SMILES): C=C1CCCC(C)(C)[C@@H]1CC(=O)/C(C)=C/CC[C@@H]1[C@@]2(C)CCCC(C)(C)[C@@H]2CC[C@@]1(C)O
CC50 [1]: 6.8 µg/mL (≈ 15.4 µM)
CC50 [2]: 10 µg/mL (≈ 22.6 µM)
CC50 [3]: 5.3 µg/mL (≈ 12 µM)
CC50 [4]: 8.5 µg/mL (≈ 19.2 µM)
Elastase release (% of DMSO control) [5]: 95.1%

Structure (SMILES): COc1cccc2c1C(=O)c1c(O)c3c(c(O)c1C2=O)C[C@@](O)(C(=O)CO)C[C@@H]3O[C@H]1C[C@H](N)[C@H](O)[C@H](C)O1 [DOXORUBICIN]
CC50 [1]: 0.11 µg/mL (≈ 0.202 µM)
CC50 [2]: 0.12 µg/mL (≈ 0.221 µM)
CC50 [3]: 0.21 µg/mL (≈ 0.386 µM)
CC50 [4]: 0.12 µg/mL (≈ 0.221 µM)

Structure (SMILES): O=c1c(-c2ccc(O)cc2)coc2cc(O)cc(O)c12 [GENISTEIN]
Elastase release (% of DMSO control) [5]: 51.6%

Structure (SMILES): C=C1CCCC(C)(C)[C@@H]1CC[C@](C)(O)[C@@H]1CCC2[C@@](C)(CC[C@H]3C(C)(C)CCC[C@]23C)O1 (some centres undefined)
CC50 [1]: > 10 µg/mL
CC50 [2]: > 10 µg/mL
CC50 [3]: > 10 µg/mL
CC50 [4]: > 10 µg/mL
Elastase release (% of DMSO control) [5]: 81.3%

IC50 ([5]; Homo sapiens, Neutrophil): 4.6 µg/mL (≈ 10.7 µM)
Structure (SMILES): C=C1CCCC(C)(C)[C@@H]1CC/C(C)=C/CC[C@@H]1[C@@]2(C)CCCC(C)(C)[C@@H]2CC[C@@]1(C)O [AMBREIN]
CC50 [1]: > 10 µg/mL
CC50 [2]: > 10 µg/mL
CC50 [3]: > 10 µg/mL
CC50 [4]: > 10 µg/mL

Structure (SMILES): C=C1CCCC(C)(C)[C@@H]1C[C@H](OC(=O)c1ccccc1)/C(C)=C/CC[C@@H]1[C@@]2(C)CCCC(C)(C)[C@@H]2CC[C@@]1(C)O
CC50 [1]: > 10 µg/mL
CC50 [2]: > 10 µg/mL
CC50 [3]: > 10 µg/mL
CC50 [4]: > 10 µg/mL
Elastase release (% of DMSO control) [5]: 115.5%

Structure (SMILES): C=C1CCCC(C)(C)[C@@H]1C[C@@H](O)/C(C)=C/CC[C@@H]1[C@@]2(C)CCCC(C)(C)[C@@H]2CC[C@@]1(C)O
CC50 [1]: > 10 µg/mL
CC50 [2]: > 10 µg/mL
CC50 [3]: > 10 µg/mL
CC50 [4]: > 10 µg/mL
Elastase release (% of DMSO control) [5]: 79.3%

Structure (SMILES): C=C1CCCC(C)(C)[C@@H]1C/C=C(\C)[C@H]1CC[C@@H]2[C@@]3(C)CCCC(C)(C)[C@@H]3CC[C@@]2(C)O1
CC50 [1]: > 10 µg/mL
CC50 [2]: > 10 µg/mL
CC50 [3]: > 10 µg/mL
CC50 [4]: > 10 µg/mL
Elastase release (% of DMSO control) [5]: 92.2%
